From ChEMBL document CHEMBL5678802, “Small-molecule p21-activated kinase inhibitor PF-3758309 is a potent inhibitor of oncogenic signaling and tumor growth” (Proc Natl Acad Sci U S A, 2010)
pIC50, pKi: −log10 of the molar value. Active and inactive are the calls of the source. The calls are words filed in the database; no cut-off is given here.

Experiments:
HCT-116 [1] = test: Antitumor activity against human HCT-116 cells xenografted in nude mouse assessed as reduction in BAD phosphorylation at S112 residue at 15 to 150 mg/kg/day administered via pump for 18 hrs by Reverse-Phase protein array analysis; format: functional, organism-based; conditions: dose 15-150 mg/kg/day
[2] = biological target: T1, cGMP-dependent protein kinase 1 (Homo sapiens, UniProt Q13976); test: Inhibition of human PRKG1 in presence of ATP
T1 sequence (Q13976 whole entry): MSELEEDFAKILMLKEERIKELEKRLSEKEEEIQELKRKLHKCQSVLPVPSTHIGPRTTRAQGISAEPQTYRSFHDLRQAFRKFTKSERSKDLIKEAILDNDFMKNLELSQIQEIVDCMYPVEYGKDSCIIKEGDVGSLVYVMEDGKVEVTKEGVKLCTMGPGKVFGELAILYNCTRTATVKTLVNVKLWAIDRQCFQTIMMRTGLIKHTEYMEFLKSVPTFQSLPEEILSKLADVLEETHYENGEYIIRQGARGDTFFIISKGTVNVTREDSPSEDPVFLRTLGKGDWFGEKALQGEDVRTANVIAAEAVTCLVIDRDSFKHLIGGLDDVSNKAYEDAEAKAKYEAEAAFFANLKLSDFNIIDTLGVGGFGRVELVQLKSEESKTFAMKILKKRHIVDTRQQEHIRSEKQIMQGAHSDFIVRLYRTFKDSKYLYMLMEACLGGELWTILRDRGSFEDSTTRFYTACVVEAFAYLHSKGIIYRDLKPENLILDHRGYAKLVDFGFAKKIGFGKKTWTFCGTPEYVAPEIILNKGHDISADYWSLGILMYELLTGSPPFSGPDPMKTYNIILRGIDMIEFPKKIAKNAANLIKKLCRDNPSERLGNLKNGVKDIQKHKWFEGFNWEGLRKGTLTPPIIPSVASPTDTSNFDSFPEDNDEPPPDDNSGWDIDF

BT-474 = test: Antiproliferative activity against human BT-474 cells assessed as inhibition of cell proliferation incubated for 3 days by CellTiter-Glo Luminescent Cell Viability Assay; format: functional, cell-based; conditions: BT-474, 72 h
Procedure, shortened: (§1)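 Cancer cell lines seeded in 384-well plates on day 1; compound added on day 2 and left for 3 days. On day 5 all medium was aspirated, and viable cells were quantified by CellTiter-Glo luminescence, which measures cellular ATP. Dose-dependent effects on proliferation were determined.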

COLO 205 = test: Antitumor activity against human COLO 205 cells xenografted in nude mouse assessed as tumor growth inhibition at 20 mg/kg, po administered once daily for 9 to 18 days relative to control; format: functional; conditions: time 9-18 day, read-out: TGI
Procedure, shortened: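 Tumor cells were implanted s.c. into the right flank of female nu/nu nude mice aged 6–8 weeks. Animals were randomized into treatment groups once tumors were established (example: day 8 postimplant, about 170 mm3, animals >22 g). Compound in 0.5% methylcellulose was given by oral gavage. Tumors were measured with calipers two to three times per week.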

RKO = test: Antiproliferative activity against human RKO cells assessed as inhibition of cell proliferation incubated for 3 days by CellTiter-Glo Luminescent Cell Viability Assay; format: functional, cell-based; conditions: 72 h
Procedure, shortened: (§2)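 Cells of each line were plated in 384-well plates on day 1 and exposed to compound from day 2 for 3 days. On day 5 all medium was aspirated. Viable cell number was read by CellTiter-Glo luminescence, which quantifies cellular ATP.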

[3] = biological target: T2, Tyrosine-protein kinase Yes (Homo sapiens, UniProt P07947); test: Inhibition of human YES1 in presence of ATP relative to control; conditions: concentration not given here
Target sequence in this assay (P07947 2-543 limits assumed): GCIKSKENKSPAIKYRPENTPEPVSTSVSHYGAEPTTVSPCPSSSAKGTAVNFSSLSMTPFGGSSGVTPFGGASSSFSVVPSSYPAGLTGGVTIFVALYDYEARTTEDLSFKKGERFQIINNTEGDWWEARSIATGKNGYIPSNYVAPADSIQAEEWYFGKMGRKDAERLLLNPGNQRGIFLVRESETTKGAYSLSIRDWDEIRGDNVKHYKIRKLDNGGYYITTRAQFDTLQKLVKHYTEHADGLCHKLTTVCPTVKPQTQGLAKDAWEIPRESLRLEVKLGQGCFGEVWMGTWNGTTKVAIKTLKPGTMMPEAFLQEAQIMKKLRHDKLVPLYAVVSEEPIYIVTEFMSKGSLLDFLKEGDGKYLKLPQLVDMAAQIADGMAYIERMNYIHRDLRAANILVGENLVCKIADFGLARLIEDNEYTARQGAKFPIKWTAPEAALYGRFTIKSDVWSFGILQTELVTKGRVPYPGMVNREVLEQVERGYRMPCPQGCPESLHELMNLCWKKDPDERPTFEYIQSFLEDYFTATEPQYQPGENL

NCI-H1770 = test: Inhibition of anchorage independent cell growth in human NCI-H1770 cells incubated for 6 days by Alamar blue reagent based fluorescence plate reader analysis; format: functional; conditions: NCI-H1770, 144 h
[4] = biological target: Serine/threonine-protein kinase D1 (Homo sapiens) (UniProt Q15139); test: Inhibition of human PKCmu in presence of ATP relative to control; conditions: concentration not given here
Serine/threonine-protein kinase D1 (Homo sapiens), sequence (Q15139 whole entry): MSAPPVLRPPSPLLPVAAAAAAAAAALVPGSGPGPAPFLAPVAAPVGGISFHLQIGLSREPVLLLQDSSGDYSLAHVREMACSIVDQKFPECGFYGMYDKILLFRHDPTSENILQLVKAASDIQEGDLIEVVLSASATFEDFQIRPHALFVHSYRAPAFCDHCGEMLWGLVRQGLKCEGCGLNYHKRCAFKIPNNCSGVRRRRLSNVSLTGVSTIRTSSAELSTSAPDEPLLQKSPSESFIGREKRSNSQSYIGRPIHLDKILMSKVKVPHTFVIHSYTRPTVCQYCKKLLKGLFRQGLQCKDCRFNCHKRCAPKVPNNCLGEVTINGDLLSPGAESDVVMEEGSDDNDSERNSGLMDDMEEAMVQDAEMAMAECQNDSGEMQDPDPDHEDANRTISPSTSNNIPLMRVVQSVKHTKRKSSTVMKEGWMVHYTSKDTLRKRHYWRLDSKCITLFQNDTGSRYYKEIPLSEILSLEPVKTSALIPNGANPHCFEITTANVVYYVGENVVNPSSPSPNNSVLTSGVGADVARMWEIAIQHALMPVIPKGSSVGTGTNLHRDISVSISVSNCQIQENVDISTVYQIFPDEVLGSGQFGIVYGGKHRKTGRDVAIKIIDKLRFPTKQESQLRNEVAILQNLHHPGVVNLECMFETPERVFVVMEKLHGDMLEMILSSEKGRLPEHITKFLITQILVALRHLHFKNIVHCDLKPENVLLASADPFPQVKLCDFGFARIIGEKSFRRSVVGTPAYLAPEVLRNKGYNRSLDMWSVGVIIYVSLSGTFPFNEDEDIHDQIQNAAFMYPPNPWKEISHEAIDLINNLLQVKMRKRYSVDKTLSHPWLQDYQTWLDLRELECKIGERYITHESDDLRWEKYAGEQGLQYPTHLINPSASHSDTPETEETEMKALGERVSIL

HCT-116 [5] = test: Antitumor activity against human HCT-116 cells xenografted in nude mouse assessed as tumor growth inhibition at 3.3 mg/kg administered via pump for 9 days relative to control; format: functional; conditions: HCT-116, 216 h, time 9 day, read-out: TGI
[6] = biological target: Tyrosine-protein kinase Fgr (Homo sapiens, UniProt P09769); test: Inhibition of human FGR assessed as inhibition constant in presence of ATP
Tyrosine-protein kinase Fgr, sequence (P09769 whole entry): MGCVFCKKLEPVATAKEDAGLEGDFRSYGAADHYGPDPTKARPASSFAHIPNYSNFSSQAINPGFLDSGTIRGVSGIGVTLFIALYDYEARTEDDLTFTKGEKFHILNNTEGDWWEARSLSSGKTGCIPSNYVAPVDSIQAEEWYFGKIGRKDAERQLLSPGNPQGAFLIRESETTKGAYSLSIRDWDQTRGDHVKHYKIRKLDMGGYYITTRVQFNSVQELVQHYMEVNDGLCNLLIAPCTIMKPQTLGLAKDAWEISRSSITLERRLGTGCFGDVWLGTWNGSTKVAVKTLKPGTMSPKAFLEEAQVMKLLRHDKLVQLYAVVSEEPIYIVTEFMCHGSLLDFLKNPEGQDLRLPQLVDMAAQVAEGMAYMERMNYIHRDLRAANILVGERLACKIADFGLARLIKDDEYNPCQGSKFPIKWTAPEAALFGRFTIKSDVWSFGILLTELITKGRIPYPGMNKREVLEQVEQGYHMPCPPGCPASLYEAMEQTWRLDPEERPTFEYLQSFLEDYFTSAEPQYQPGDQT

NCI-H1993 = test: Inhibition of anchorage independent cell growth in human NCI-H1993 cells incubated for 6 days by Alamar blue reagent based fluorescence plate reader analysis; format: functional; conditions: NCI-H1993, 144 h
HCT-116 [7] = test: Antitumor activity against human HCT-116 cells xenografted in nude mouse assessed as reduction in Ki67 at 15 to 25 mg/kg administered orally twice daily by immunohistochemical analysis; format: functional, organism-based; conditions: dose 15-25 mg/kg, route po, time 3-6 day, TDE = time-dependent effect
HCT-116 [8] = test: Antitumor activity against human HCT-116 cells xenografted in nude mouse assessed as reduction in Src phosphorylation at Y416 residue at 15 to 150 mg/kg/day administered via pump for 18 hrs by Reverse-Phase protein array analysis; format: functional, organism-based; conditions: dose 15-150 mg/kg/day
[9] = Antiproliferative activity against human GTL16S4 acquired resistance cells assessed as inhibition of cell proliferation incubated for 3 days by CellTiter-Glo Luminescent Cell Viability Assay; format: functional, cell-based; conditions: 72 h; procedure, shortened: as §1
M24met = test: Antitumor activity against human M24met cells xenografted in nude mouse assessed as tumor growth inhibition at 15 mg/kg, po administered once daily for 9 to 18 days relative to control; format: functional; conditions: time 9-18 day, read-out: TGI
[10] = biological target: T2, Tyrosine-protein kinase Yes; test: Inhibition of human YES1 assessed as inhibition constant in presence of ATP
Target sequence in this assay (P07947 whole entry): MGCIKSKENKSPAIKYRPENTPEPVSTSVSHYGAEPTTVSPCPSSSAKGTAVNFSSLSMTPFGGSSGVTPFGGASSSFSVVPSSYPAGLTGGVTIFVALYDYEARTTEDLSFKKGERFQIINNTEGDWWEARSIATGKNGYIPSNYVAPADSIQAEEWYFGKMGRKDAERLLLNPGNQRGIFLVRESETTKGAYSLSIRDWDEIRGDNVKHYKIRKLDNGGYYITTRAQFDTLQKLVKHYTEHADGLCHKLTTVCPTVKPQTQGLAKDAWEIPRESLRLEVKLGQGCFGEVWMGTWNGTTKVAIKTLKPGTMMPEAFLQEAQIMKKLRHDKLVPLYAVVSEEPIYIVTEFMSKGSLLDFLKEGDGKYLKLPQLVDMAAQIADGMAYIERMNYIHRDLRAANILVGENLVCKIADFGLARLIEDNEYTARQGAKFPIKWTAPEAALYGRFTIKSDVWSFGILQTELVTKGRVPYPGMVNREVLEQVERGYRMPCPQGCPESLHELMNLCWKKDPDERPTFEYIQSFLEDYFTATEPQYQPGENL

PANC-08-13 = test: Antiproliferative activity against human PANC-08-13 cells assessed as inhibition of cell proliferation incubated for 3 days by CellTiter-Glo Luminescent Cell Viability Assay; format: functional, cell-based; conditions: PANC-08-13, 72 h; procedure, shortened: as §2
SK-BR-3 = test: Antiproliferative activity against human SK-BR-3 cells assessed as inhibition of cell proliferation incubated for 3 days by CellTiter-Glo Luminescent Cell Viability Assay; format: functional, cell-based; conditions: SK-BR-3, 72 h; procedure, shortened: as §2
COLO 320DM = test: Inhibition of anchorage independent cell growth in human COLO 320DM cells incubated for 6 days by Alamar blue reagent based fluorescence plate reader analysis; format: functional; conditions: 144 h
NCI-H520 = test: Antiproliferative activity against human NCI-H520 cells assessed as inhibition of cell proliferation incubated for 3 days by CellTiter-Glo Luminescent Cell Viability Assay; format: functional, cell-based; conditions: NCI-H520, 72 h; procedure, shortened: as §2
SW-620 = test: Antiproliferative activity against human SW620 cells assessed as inhibition of cell proliferation incubated for 3 days by CellTiter-Glo Luminescent Cell Viability Assay; format: functional, cell-based; conditions: SW-620, 72 h; procedure, shortened: as §2
[11] = biological target: RAC-gamma serine/threonine-protein kinase (Homo sapiens, UniProt Q9Y243); test: Inhibition of human AKT3 assessed as inhibition constant in presence of ATP
RAC-gamma serine/threonine-protein kinase, sequence (Q9Y243 whole entry, the tested form may be a part): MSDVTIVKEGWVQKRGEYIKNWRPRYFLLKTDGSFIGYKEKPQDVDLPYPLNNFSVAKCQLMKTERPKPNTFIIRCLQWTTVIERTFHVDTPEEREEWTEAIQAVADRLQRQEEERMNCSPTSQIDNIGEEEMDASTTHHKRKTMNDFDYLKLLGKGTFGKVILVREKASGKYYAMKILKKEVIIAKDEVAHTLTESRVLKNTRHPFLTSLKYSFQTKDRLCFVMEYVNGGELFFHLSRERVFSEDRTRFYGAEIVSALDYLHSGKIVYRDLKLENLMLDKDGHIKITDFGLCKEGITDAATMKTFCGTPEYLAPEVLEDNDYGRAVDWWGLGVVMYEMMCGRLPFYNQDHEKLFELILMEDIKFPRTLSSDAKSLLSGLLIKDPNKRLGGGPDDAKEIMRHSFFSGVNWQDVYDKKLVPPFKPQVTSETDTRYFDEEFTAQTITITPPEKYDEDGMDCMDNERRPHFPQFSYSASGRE

[12] = Inhibition of YFP/YFP variant coding sequence fused p53/Pin1 (unknown origin) expressed in HEK293 cells incubated for 8 to 24 hrs by fluorescence based analysis; format: cell-based, Homo sapiens
NCI-H1299 = test: Inhibition of anchorage independent cell growth in human NCI-H1299 cells incubated for 6 days by Alamar blue reagent based fluorescence plate reader analysis; format: functional; conditions: NCI-H1299, 144 h

pIC50 [2]: 7.47
pIC50 (BT-474): 8.74
inhibition [3]: 92%
pIC50 (NCI-H1770): 8.74
inhibition [4]: 96%
pKi [6]: 7.82
pIC50 (NCI-H1993): 7.92
pKi [10]: 7.37
pIC50 (PANC-08-13): 7.92
pIC50 (SK-BR-3): 6.88
pIC50 (COLO 320DM): 6.43
pIC50 (NCI-H520): 8.25
pIC50 (SW-620): 8.24
pKi [11]: 6.76
pIC50 [12]: 8.24
pIC50 (NCI-H1299): 8.15
Structure (SMILES): Cc1nc(Nc2n[nH]c3c2CN(C(=O)N[C@H](CN(C)C)c2ccccc2)C3(C)C)c2sccc2n1 [PF-03758309]
Activity (HCT-116 [1]): Active
inhibition in vivo at 20 mg/kg (COLO 205): 106%
pIC50 (RKO): 8.74
inhibition in vivo at 3.3 mg/kg (HCT-116 [5]): 114%
Activity (HCT-116 [7]): Tde
Activity (HCT-116 [8]): Active
pIC50 [9]: 5.00
inhibition in vivo at 15 mg/kg (M24met): 72%
